# RBBP9 inhibitor – inhibitors of human serine hydrolase RBBP9; O75884; 220,000 compounds, 0.2% hits; recombinant RBBP9, FP-Rh probe fluorescence polarization; inhibition, % at 7.94 µM; AID 1515;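 active means inhibition above the campaign mean of all tested compounds plus 3 SD, cut at about 14% in these data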
# Target sequence (O75884 whole entry, looked up): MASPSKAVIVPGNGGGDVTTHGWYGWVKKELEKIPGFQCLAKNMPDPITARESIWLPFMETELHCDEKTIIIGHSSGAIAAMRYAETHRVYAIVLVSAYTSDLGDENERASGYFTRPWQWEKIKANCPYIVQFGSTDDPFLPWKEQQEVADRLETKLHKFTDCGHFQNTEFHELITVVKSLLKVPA
#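 Controls: DMSO-treated enzyme wells and wells lacking RBBP9 | Material: RBBP9 protein | Technique: Fluorescence polarization | Replication: Single well per compound, no replicates | Buffer or medium: Tris-NaCl-Pluronic buffer, pH 8.0 | Timing: 30 min compound preincubation, 45 min probe labeling, 25 °C | Read-out basis: Percent inhibition from mP, scaled between DMSO and no-protein wells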
# Insulin prom inh – TRM-6 insulin promoter activity inhibition | TRM-6 cells, insulin promoter-eGFP reporter, imaging; reporter expression induced with tamoxifen | inhibition, % at 2 µM | 130,000 compounds, 0.9% hits | AID 1273;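 active means inhibition above the mean plus 3 SD, with well images judged a real hit on visual review, cut at about 60% in these data, passing the limit was not always enough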
# Ins promoter up – MIN6 insulin promoter up-regulation. 190,000 compounds, 0.3% hits. AID 1625. MIN6 insulin promoter-GFP reporter, high-content imaging; stronger effect = higher value. z-score at 5 µM;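 active means z-score above 3 at 5 µM with at least 500 cells counted in the well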
# Mdm2 ligase inh – blocks human Mdm2 ubiquitin ligase activity. signal enhancement, % at 5 µM. Q00987. 210,000 compounds, 0.11% hits. AID 1230. cell-based MDM2 ubiquitination luciferase reporter, 2 h; 0 = plate control, 100 = twice control, blank-subtracted;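 active means signal enhancement of 30% or more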;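 further: luminescence tracks abundance of the self-degrading MDM2-luciferase fusion protein; higher signal means inhibition of MDM2 E3 ligase activity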
# Target sequence (Q00987 whole entry, looked up, the tested form may be a part): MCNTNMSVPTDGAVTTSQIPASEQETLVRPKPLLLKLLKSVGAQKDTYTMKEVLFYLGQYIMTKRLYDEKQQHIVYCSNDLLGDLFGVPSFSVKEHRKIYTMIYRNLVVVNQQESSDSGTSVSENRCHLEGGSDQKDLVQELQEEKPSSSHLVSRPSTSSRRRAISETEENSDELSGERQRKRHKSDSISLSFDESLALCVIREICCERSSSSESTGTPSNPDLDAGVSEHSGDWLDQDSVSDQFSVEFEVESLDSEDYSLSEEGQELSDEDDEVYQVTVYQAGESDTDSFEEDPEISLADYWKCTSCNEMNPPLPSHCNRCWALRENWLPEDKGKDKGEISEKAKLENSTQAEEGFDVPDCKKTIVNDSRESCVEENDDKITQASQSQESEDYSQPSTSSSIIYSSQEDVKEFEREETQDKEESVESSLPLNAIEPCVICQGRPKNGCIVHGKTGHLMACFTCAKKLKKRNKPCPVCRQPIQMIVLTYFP
#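 Assay system: mammalian cells stably expressing self-ubiquitinating, self-degrading MDM2 E3–luciferase fusion. Quantity: 2000 cells in each well. Medium: DMEM culture medium. Compound dosing: single-point 5 µM. Timing: cell settling 4 h, compound treatment 2 h, both 37 °C. Technique: luciferase luminescence. Read-out basis: percent signal gain over controls, blank-subtracted. Benchmarks: plate controls and plate blanks.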
# Hsp70 act – switches on Hsp70 transcription; HeLa Hsp70 promoter luciferase reporter, luminescence; scaled: vehicle 0, proteasome-inhibitor control 100%; activation, % at 10 µM; 200,000 compounds, 0.04% hits;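 active means activation above the mean across all tested compounds plus 3 SD, cutoff set per campaign, cut at about 5.5% in these data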
# Wee1 stabilizer – inhibitors of human Wee1 degradation; AID 1321; 220,000 compounds, 1.2% hits; reporter increase, % at 5 µM; HeLa Luc-Wee1K328M stability, luciferase luminescence; 100% = proteasome inhibitor MG132 effect; P30291;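 active means activation above the mean of all tested compounds plus 3 SD, set per screening run, cut at about 8.8% in these data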;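 further: cells exposed to compound for 20 h before luminescence read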
# A number is an active result; n = inactive; u = inconclusive; x = not tested or not shown. Sampled rows, rich in hits. Any-hit rate of the full collection: about 2.2%.
SMILES,RBBP9 inhibitor,Insulin prom inh,Ins promoter up,Mdm2 ligase inh,Hsp70 act,Wee1 stabilizer
CCN(CC)c1ccc(/C=N/NC(=O)c2ccco2)c(O)c1,n,x,n,n,x,n
CCOCCCNC(=O)Cc1ccc(F)cc1,n,n,n,n,n,n
CCOc1cc(C(=O)Nn2cnnc2)cc(OCC)c1OCC,n,n,n,n,n,8.9
COc1ccc(N=Nc2nc3ccc(Br)cc3n2C)cc1,n,n,n,n,n,9.9
Cc1ccccc1C(=O)N1CCc2ccccc2C1,n,n,4,n,n,n
C=C(C)c1cccc(C(C)(C)NC(=O)N(Cc2ccccc2)Cc2ccco2)c1,n,n,n,n,n,16
CN1CCN(C(=S)c2ccc([N+](=O)[O-])cc2)CC1,n,x,n,n,n,n
CCCC(=O)Nc1nnc(COC)s1,n,89,n,n,n,n
Cc1ccc2c(CSc3nnc(C4CC4)n3N)cc(=O)oc2c1,n,n,n,n,n,n
CCOC(=O)C1CCN(c2c(N3CCCC(C(=O)OCC)C3)c(=O)c2=O)CC1 (stereo not given),n,x,x,n,n,n
Cc1nc2sc(C(c3cccs3)N3CCN(c4cccc(Cl)c4)CC3)c(O)n2n1 (stereo not given),n,x,n,n,n,11
O=C(O)CSc1nc2ccccc2c(=O)[nH]1,n,n,x,n,n,n
O=C1CSC(=Nc2ccccc2[N+](=O)[O-])N1,n,x,n,n,n,n
CCn1cc(S(=O)(=O)N2CCN(Cc3cccc(Cl)c3)CC2)cn1,n,n,n,n,n,n
COc1ccc(S(=O)(=O)c2nnn(-c3ccccc3Cl)c2N)cc1,n,73.3,n,n,n,n
CCOC(=O)C1(Cc2ccc(OC)cc2)CCN(C(=O)CCn2cccn2)CC1,n,x,n,n,x,n
C/C(=N\NC(=O)c1nn(C)cc1Cl)c1ccncc1,n,n,n,n,n,n
COc1ccc(NC(=S)NCCN2CCOCC2)cc1,n,x,n,n,n,n
COc1cc(OC)cc(C(=O)N[C@H](C(=O)Nc2nc(-c3ccc(F)c(F)c3)cs2)C(C)C)c1,n,n,n,n,n,n
CCN1C(=O)CC(N2CCN(c3ccc(C(=O)c4ccncc4)cc3)CC2)C1=O (stereo not given),n,70,n,n,n,n
O=C(Nc1cc(=O)[nH]c2ncnn12)c1ccco1,n,x,x,n,x,n
Cc1cc(C)c2nc(NNC(=O)c3cc(-c4cccs4)nc4ccccc34)sc2c1,n,u,3.73,x,n,n
O=C1COc2ccccc2CN1,n,n,n,n,n,n
CC(C)C(=O)NC(=S)Nc1ccc(S(=O)(=O)N(C)Cc2ccccc2)cc1,n,n,n,n,n,n
CC(C)(C)NC(=O)/C(=C\c1ccccc1F)NC(=O)c1ccc([N+](=O)[O-])cc1,n,n,n,n,n,n
SMILES,RBBP9 inhibitor,Insulin prom inh,Ins promoter up,Mdm2 ligase inh,Hsp70 act,Wee1 stabilizer
CCOC(=O)/C=C/C(=O)N1CCN(C(=O)/C=C/C(=O)OCC)CC1,n,x,n,n,x,n
Cc1ccc(-c2cc(C(F)(F)F)n3ncc(C(=O)N4CCN(C)CC4)c3n2)cc1,n,x,n,n,n,9.2
COc1ccc2nc(SCC(=O)Nc3c(C)cccc3C)[nH]c2c1,n,n,3.3,n,n,n
O=S(=O)(c1ccc(F)cc1)N1CCN(c2ncccn2)CC1,n,x,n,n,x,n
O=[N+]([O-])c1ccccc1S(=O)(=O)N1CCCCC1,n,n,n,n,n,n
Cc1ccccc1C(=O)N1CCN(c2ccc(NC(=O)c3ccco3)cc2Cl)CC1,n,85,n,n,n,n
CCOc1ccc(C(CCc2ccccc2)NC(=O)c2ccccc2F)cc1OCC (stereo not given),n,n,n,n,n,n
CCCS(=O)(=O)Nc1ccc(-c2ccc3nnc(C)n3n2)cc1,n,x,x,n,n,n
O=C(Cn1ncn2c(cc3ccccc32)c1=O)NCc1ccco1,n,x,3.78,n,n,n
CC(=O)C1=C(O)C(=O)N(c2ccc(Br)cn2)C1c1ccc(Br)cc1 (stereo not given),n,x,n,n,x,10
COc1cc(C2C(C(C)=O)=C(O)C(=O)N2c2ccc(Br)cn2)ccc1O (stereo not given),n,n,n,n,n,n
COc1ccccc1NC(=O)CCn1c(=O)sc2ccccc21,n,n,n,n,n,n
CN(C)c1ncnc2c1ncn2C1OC(CO)C(O)C1O (stereo not given),n,91.7,n,n,n,n
Cc1ccc(C(=O)NNC(=O)CCN2C(=O)C3CCCCC3C2=O)cc1 (stereo not given),n,x,n,n,n,n
COc1ccc(-n2cc(C(=O)O)c3ccccc3c2=O)cc1,n,n,n,n,n,n
C=CCn1c(SCC(=O)Nc2ccc3c(c2)OCO3)nnc1-c1ccccc1O,n,n,n,n,n,n
Cc1cccc2c1NC(=O)/C2=C\C(=O)c1cccs1,n,66.7,x,n,n,n
Cc1nnc(NC(=O)c2cc3n(n2)C(C(F)(F)F)CC(C2CC2)N3)s1 (stereo not given),n,x,n,n,n,n
Cn1c(C(O)c2ccc3c(c2)OCO3)nc2ccccc21 (stereo not given),n,77,n,n,n,n
O=C(CNC(=S)N(CCCN1CCOCC1)Cc1cccs1)N1CCCCCC1,n,n,n,n,n,n
CC(Sc1ccccc1)C(=O)NN=C1CCCCCC1 (stereo not given),n,n,8.1,n,n,n
CCN1C(=O)/C(=c2\sc3nc(=O)c(Cc4ccccc4)nn3c2=O)c2ccccc21,n,x,n,n,x,n
Cc1ccc(NC(=O)/C=C/c2ccc([N+](=O)[O-])s2)cc1,n,n,16.6,n,n,n
COCCN(C(=O)CNC(=O)c1cccs1)C(C(=O)NC1CCCC1)c1cccs1 (stereo not given),n,n,n,n,n,9.8
COCCNC(=O)c1ccc(Cn2c(=S)[nH]c3cc4c(cc3c2=O)OCO4)cc1,n,n,n,n,n,n
SMILES,RBBP9 inhibitor,Insulin prom inh,Ins promoter up,Mdm2 ligase inh,Hsp70 act,Wee1 stabilizer
C=C(Cl)COc1ccc2c(CC)cc(=O)oc2c1,n,x,n,n,n,n
Cc1nc(-c2ccc(NS(C)(=O)=O)cc2)cs1,n,73,x,n,n,n
CC1CCCN(C(=O)CCCn2c(=S)[nH]c3ccccc3c2=O)C1 (stereo not given),n,n,n,n,n,9.7
O=C(CSc1nc2ccccc2c(=O)n1NC(=O)c1ccccc1)c1ccc(Cl)cc1,n,n,x,n,n,9.3
Cc1noc(C)c1COc1ccc(CC(=O)NC2CCCCCC2)cc1,n,x,n,n,n,n
c1ccc(CSc2nnc(-c3ccco3)n2Cc2ccco2)cc1,n,n,n,n,n,n
N#C/C(=C/c1ccc([N+](=O)[O-])cc1)C(N)=O,n,n,n,n,n,10.9
O=C(Nc1cc(=O)[nH]c2ncnn12)c1ccccc1F,n,x,n,n,x,9.4
Cc1nc2sc(C(c3cccs3)N3CCN(C(=O)c4ccco4)CC3)c(O)n2n1 (stereo not given),n,x,n,n,n,n

# Screens from PubChem BioAssay.
